Laboratory results as given in ChEMBL document CHEMBL1129982, “Structure-activity relationships in a series of orally active gamma-hydroxy butenolide endothelin antagonists” (J Med Chem, 1997).

Tests used:
[1] = molecular target: T1, Endothelin receptor type B (Homo sapiens, UniProt P24530); experiment: Binding affinity against human cloned Endothelin B receptor expressed in CHO-K1 cells; assay type: cell-based
T1 sequence (P24530 whole entry): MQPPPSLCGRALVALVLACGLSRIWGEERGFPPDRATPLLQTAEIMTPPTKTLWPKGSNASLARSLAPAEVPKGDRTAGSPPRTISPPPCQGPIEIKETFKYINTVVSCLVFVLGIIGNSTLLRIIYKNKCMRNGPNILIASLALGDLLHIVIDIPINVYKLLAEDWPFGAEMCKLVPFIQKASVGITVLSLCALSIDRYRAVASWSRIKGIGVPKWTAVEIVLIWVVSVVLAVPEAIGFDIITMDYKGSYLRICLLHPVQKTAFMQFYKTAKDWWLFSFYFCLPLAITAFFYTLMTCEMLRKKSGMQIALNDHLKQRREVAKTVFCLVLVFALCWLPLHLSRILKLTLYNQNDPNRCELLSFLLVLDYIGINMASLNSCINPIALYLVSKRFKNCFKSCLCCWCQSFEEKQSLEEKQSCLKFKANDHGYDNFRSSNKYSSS
Method in brief: (§1)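 Radioligand binding to cloned human ETA (Ltk⁻ cells) and ETB (CHO-K1 cells) receptors. […] Selectivity expressed as ETB IC50/ETA IC50.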

[2] = molecular target: Endothelin receptor, ET-A/ET-B (Homo sapiens) (UniProt P24530+P25101); experiment: Selectivity of compound on ET B with respect to ET A receptor; assay type: protein assay; method in brief: as §1
Endothelin-1 receptor = molecular target: T2, Endothelin-1 receptor (Homo sapiens, UniProt P25101); experiment: Binding affinity against human cloned endothelin A receptor expressed in LTK-cells; assay type: cell-based
T2 sequence (P25101 whole entry): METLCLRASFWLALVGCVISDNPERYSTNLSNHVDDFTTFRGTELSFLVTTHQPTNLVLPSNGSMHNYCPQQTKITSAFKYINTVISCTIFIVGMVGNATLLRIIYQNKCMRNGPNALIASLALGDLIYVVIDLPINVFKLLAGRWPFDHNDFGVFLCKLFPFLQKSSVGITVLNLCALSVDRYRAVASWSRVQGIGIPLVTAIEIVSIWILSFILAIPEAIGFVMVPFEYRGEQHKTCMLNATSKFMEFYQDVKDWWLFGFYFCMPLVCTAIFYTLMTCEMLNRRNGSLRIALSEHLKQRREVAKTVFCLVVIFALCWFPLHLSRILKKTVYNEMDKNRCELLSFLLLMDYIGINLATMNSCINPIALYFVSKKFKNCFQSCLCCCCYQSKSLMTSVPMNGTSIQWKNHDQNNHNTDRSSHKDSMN
Method in brief: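 Radioligand binding to cloned human ETA (Ltk⁻ cells) and ETB (CHO-K1 cells) receptors. Selectivity expressed as ETB IC50/ETA IC50.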

[3] = Mean of apparent terminal phase elimination half-life after intravenous administration of 2.5 mg/kg in dogs; assay type: ADME, organism-based, Canis lupus familiaris; set-up: dose 2.5 mg/kg, route intravenous; details: dog, in vivo
Method in brief: (§2)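 Four male beagle dogs, fed, single 2.5 mg/kg iv dose within a three-way crossover. Serial heparinized plasma sampled to 24 h. Drug recovered by reverse-phase solid-phase extraction and measured by HPLC with fluorescence detection (ex 312, em 430 nm); LOQ 10 ng/mL.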

[4] = Mean of apparent terminal phase elimination half-life in oral (5 mg/kg) fasted dogs; assay type: ADME, organism-based, Canis lupus familiaris; details: dog, in vivo
Method in brief: (§3)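 Three-way crossover in four male beagles: single 2.5 mg/kg iv dose (fed) or 5 mg/kg oral capsule, fed or fasted. Serial heparinized plasma taken up to 24 h. Drug isolated by reverse-phase SPE, quantified by C18 HPLC with fluorescence (ex 312, em 430 nm), LOQ 10 ng/mL. Noncompartmental analysis. […] AUC by trapezoidal rule extrapolated to infinity. F from dose-normalized po/iv AUC ratio.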

[5] = Area under the concentration-time curve from time zero to infinity after intravenous administration of 2.5 mg/kg in dogs; assay type: ADME, organism-based, Canis lupus familiaris; set-up: dose 2.5 mg/kg, route intravenous; details: dog, in vivo; method in brief: as §2
[6] = Maximum observed concentration in oral (5 mg/kg) fed dogs; assay type: ADME, organism-based, Canis lupus familiaris; set-up: dose 5 mg/kg, route oral; details: dog, in vivo; method in brief: as §3
[7] = Maximum observed concentration in oral (5 mg/kg) fasted dogs; assay type: ADME, organism-based, Canis lupus familiaris; set-up: dose 5 mg/kg, route oral; details: dog, in vivo; method in brief: as §3
[8] = Area under the concentration-time curve from time zero to infinity in oral (5 mg/kg) fed dogs; assay type: ADME, organism-based, Canis lupus familiaris; details: dog, in vivo; method in brief: as §3
[9] = Time to reach maximum observed concentration in oral (5 mg/kg) fed dogs; assay type: ADME, organism-based, Canis lupus familiaris; details: dog, in vivo; method in brief: as §3
[10] = Absolute oral bioavailability in oral (5 mg/kg) fed dogs; assay type: ADME, organism-based, Canis lupus familiaris; details: dog, in vivo; method in brief: as §3
[11] = Time to reach maximum observed concentration in oral (5 mg/kg) fasted dogs; assay type: ADME, organism-based, Canis lupus familiaris; details: dog, in vivo; method in brief: as §3
[12] = Mean of apparent terminal phase elimination half-life in oral (5 mg/kg) fed dogs; assay type: ADME, organism-based, Canis lupus familiaris; details: dog, in vivo; method in brief: as §3
[13] = Area under the concentration-time curve from time zero to infinity in oral (5 mg/kg) fasted dogs; assay type: ADME, organism-based, Canis lupus familiaris; details: dog, in vivo; method in brief: as §3
[14] = Absolute oral bioavailability in oral (5 mg/kg) fasted dogs; assay type: ADME, organism-based, Canis lupus familiaris; details: dog, in vivo; method in brief: as §3
[15] = molecular target: T1, Endothelin receptor type B; experiment: Inhibition of Endothelin B receptor mediated (ET-3) release of arachidonic acid from human cloned receptors expressed in CHO-K1 cells; assay type: cell-based
Method in brief: (§4)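 Arachidonic acid release assay. ETA: rabbit renal artery vascular smooth muscle cells stimulated with ET-1. ETB: recombinant human receptors in CHO-K1 cells stimulated with ET-3.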

Rattus norvegicus = experiment: In vivo effect at 10 mg/kg on MABP in anesthetized ganglionic-blocked rats versus ET-1 (0.3 nmol/kg, iv) baseline; assay type: functional
Method in brief: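 Rats dosed orally by gavage at 10 mg/kg. Ganglionic blockade with mecamylamine given 15 min later (baseline MABP 80–90 mmHg). ET-1 challenge (0.3 nmol/kg iv) 15 min after that. Reduction of the peak pressor response, about 5 min post ET-1, scored against vehicle-treated controls.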

[16] = molecular target: T1, Endothelin receptor type B; experiment: Inhibition of Endothelin B receptor mediated (ET-3) release of arachidonic acid from human cloned receptors / CHO-K1 cells; In active; assay type: cell-based; method in brief: as §4

Compound | IC50 [1] [nM] | IC50 (Endothelin-1 receptor) [nM] | IC50 [15] [nM] | other results
COc1ccc(C2(O)OC(=O)C(c3ccc4c(c3)OCO4)=C2Cc2cc(OC)c(OC)c(OC)c2)cc1C (centres undefined) | 240 | 0.5 | – | Selectivity [2]: 480
COc1ccc(C2(O)OC(=O)C(c3ccc4c(c3)OCO4)=C2Cc2cc(OC)c(OC)c(OC)c2)cc1 (centres undefined) [PD-156707] | – | – | – | half-life [3]: 0.62 h; half-life [4]: 1.2 h; AUC(0-inf) [5]: 1500 ng·h/mL; Cmax [6]: 480 ng/mL; Cmax [7]: 1520 ng/mL; AUC(0-inf) [8]: 590 ng·h/mL; Tmax [9]: 2.5 h; bioavailability [10]: 20%; Tmax [11]: 0.69 h; half-life [12]: 1.9 h; AUC(0-inf) [13]: 2000 ng·h/mL; bioavailability [14]: 67%
COc1ccc(C2(O)OC(=O)C(c3cc(OC)c4c(c3)OCO4)=C2Cc2cc(OC)c(OC)c(OC)c2)cc1 (centres undefined) | 260 | 0.5 | – | Selectivity [2]: 520
COc1ccc(C(=O)/C(Cc2cc(OC)c(OC)c(OC)c2)=C(\C(=O)O)c2cc(OC)c3c(c2)OCO3)cc1C | – | – | 68 | –
COc1ccc(C(=O)/C(Cc2ccc(NC(C)=O)cc2)=C(\C(=O)O)c2ccc3c(c2)OCO3)cc1 | – | – | 8200 | –
COc1ccc(C(=O)/C(Cc2ccccc2)=C(\C(=O)[O-])c2ccc3c(c2)OCO3)cc1.C[N+](C)(C)CCO | – | – | 22000 | Pressure response (Rattus norvegicus): 80%
CCOc1cc(CC2=C(c3ccc4c(c3)OCO4)C(=O)OC2(O)c2ccc(OC)cc2)cc(OCC)c1OCC (centres undefined) | 445 | 0.12 | – | Selectivity [2]: 3700
O=C1OC(O)(c2ccc(Cl)cc2)C(Cc2ccccc2)=C1c1ccc2c(c1)OCO2 (centres undefined) | 27000 | – | – | IC50 [16]: Not Active
COc1ccc(C(=O)/C(Cc2ccccc2)=C(\C(=O)[O-])c2cc(OC)c3c(c2)OCO3)cc1.[Na+] | – | – | 15700 | Pressor response (Rattus norvegicus): 76%
COc1ccc(C2(O)OC(=O)C(c3cc(OC)c4c(c3)OCO4)=C2Cc2ccccc2)cc1 (centres undefined) | 640 | 6.7 | – | –
COc1ccc(C2(O)OC(=O)C(c3ccc4c(c3)OCO4)=C2Cc2ccc(SC)cc2)cc1 (centres undefined) | > 2500 | 3.9 | – | –
COc1ccc(C(=O)/C(Cc2cc(OC)c(OC)c(OC)c2)=C(\C(=O)[O-])c2ccc3c(c2)OCO3)cc1C.[Na+] | – | – | 1900 | Pressor response (Rattus norvegicus): 53%
O=C1OC(O)(c2ccc(C(=O)O)cc2)C(Cc2ccccc2)=C1c1ccc2c(c1)OCO2 (centres undefined) | > 2500 | > 25000 | – | –
COC(=O)c1ccc(C2(O)OC(=O)C(c3ccc4c(c3)OCO4)=C2Cc2ccccc2)cc1 (centres undefined) | > 2500 | 400 | – | –
